HSP90 refold inh – blocks HSP90-mediated luciferase refolding in reticulocyte lysate | 290,000 compounds, 0.91% hits | inhibition, % at 5.6 µM | Rabbit reticulocyte lysate, luciferase refolding luminescence, 3 h;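 active = inhibition above the screen-wide mean plus 3 SD, computed separately per campaign, cut at about 16% in these data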;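 note: inhibitors lower the luminescence because luciferase stays unfolded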
Hep lipid drop – hepatic lipid droplet formation modulation | 240,000 compounds, 0.4% hits | AML12 mouse hepatocytes, oleate lipid droplets, BODIPY imaging | inhibition, % at 6.5 µM | AID 1656;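 active = lipid droplet intensity inhibited by at least 50%, with more than 500 cells counted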
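Technique: fluorescence imaging, 20x objective, two fields per well / Assay system: AML12 hepatocytes (mouse) / Measure: % inhibition of lipid droplet signal / Doses: 6.5 µM single-point dosing / Incubation: overnight exposure / Reagent: 100 µM oleic acid challenge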
HSF-1 act – increases HSF-1 driven luciferase reporter signal | NIH3T3-HGL HSF-1 luciferase reporter, MG132, 8 h; 100% = twice DMSO control signal | 300,000 compounds, 1.7% hits | activation, % at 9 µM;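 active = mean replicate activation of at least 50% with a set share of replicates each reaching 50%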
NS3 helicase inh – blocks Hepatitis C virus NS3 helicase unwinding; 290,000 compounds, 0.56% hits; inhibition, % at 10.9 µM; NS3 helicase DNA unwinding, Cy5 molecular beacon fluorescence;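 active = inhibition above the mean of all tested compounds plus 3 SD, set per campaign, cut at about 35% in these data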
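assay system = NS3 helicase fragment of HCV | buffer or medium = MOPS pH 6.5, MgCl2, DTT, Tween20, BSA | timing = 60 min unwinding reaction at 25 °C after ATP addition | signal = Cy5 beacon fluorescence read at start and 1 h | read-out basis = % inhibition of unwinding | control set = low DMSO, high thioflavine S at 110 µM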
HSF1 inhib – HSF1 inhibition | NIH3T3-HGL HSE-luciferase, MG132-induced, luminescence 8 h; stronger effect = lower value | activity change, negative = inhibition, % at 7.5 µM (by protocol) | 300,000 compounds, 0.77% hits | AID 2098;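 active = more than half of replicate wells show activity change below -50%, luminescence cut by over half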;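 note: luciferase reports HSF-1 transcriptional activity via heat shock element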
Large screens that a line does not name were inactive. Only some compounds are listed: those with a hit (about 3.8% of all), similar ones and a draw of the others.

Cc1ccc(NC(=O)c2cc(NC(=O)c3ccco3)ccc2N2CCOCC2)cc1	HSF1 inhib -64
COc1ccc2nc(NC(=O)c3ccccc3[N+](=O)[O-])sc2c1	none
CC1CCCCC1NC(=O)COC(=O)CNC(=O)c1cccc(F)c1 (centres undefined)	none
CCOc1ccc(S(=O)(=O)N/N=C(\C)c2ccc(OC)cc2OC)cc1	none
Oc1ccccc1N1CCN(c2ncnc3scc(-c4ccc(F)cc4)c23)CC1	HSF1 inhib -83
COC(=O)c1c(C)oc(C)c1S(=O)(=O)N1CCOCC1	none
CCOc1ccc(NCc2nnc(SCC(=O)Nc3nc(-c4ccccc4)cs3)n2-c2ccccc2)cc1	HSF1 inhib -67
CCOC(=O)C(NS(=O)(=O)c1ccc(Br)cc1)C(C)C (centres undefined)	HSF-1 act 55.1 (no result: Hep lipid drop)
C=C(C)Cn1c(SCC(=O)O)nnc1-c1ccc(OC)cc1	HSF-1 act 58.9
O=C(Nc1ccccn1)c1cc(-c2cccc(Cl)c2)nc2ccccc12	none (no result: Hep lipid drop)
NC(=O)N/N=C/c1cn(-c2ccccc2)nc1-c1cccnc1	none
Fc1ccc(OCc2cc(-c3ccccc3)no2)cc1	HSF-1 act 51 (no result: Hep lipid drop)
CC(NC(=O)/C(C#N)=C/c1ccco1)c1ccccc1 (centres undefined)	none
COc1ccc(C2C(C#N)=C(N)N(N(C)C)C3=C2C(=O)CC(C)(C)C3)cc1OC (centres undefined)	none (no result: Hep lipid drop)
CC(=O)N(C1=C(O)c2ccccc2C(=O)C1=O)C1CCCCC1	none
CCOC(=O)c1c(C)[nH]c(C(=O)OCC(=O)Nc2cc(Cl)ccc2OC)c1C	HSF-1 act 53 (no result: Hep lipid drop)
CCOc1ccc(C(=O)N2CCN(S(=O)(=O)c3cccs3)CC2)c(OCC)c1	HSF-1 act 54.3
Cc1ccccc1C(=O)NCCc1nnc(SCC(=O)Nc2nc(-c3ccccc3)cs2)n1C	none
CCOc1ccc(/C=N/NC(=O)C(O)c2ccccc2)c(O)c1 (centres undefined)	HSF1 inhib -82
COc1cccc(-n2nc(C#N)c(Cl)cc2=O)c1	Hep lipid drop inconclusive, HSF-1 act 225
Cc1ccc(C(=O)COC(=O)c2cn3ccccc3n2)cc1	HSF-1 act 62.2
COc1ccc2[nH]c3c(=O)n(CCCN4CCOCC4)cnc3c2c1	HSF1 inhib -63.4
CCN1C(=O)c2cccc3c(S(=O)(=O)Nc4ncccc4C)ccc1c23	HSF-1 act 89 (no result: Hep lipid drop)
COc1ccc(-c2csc3nc(-c4cccnc4)nc(Cl)c23)cc1OC	none
CSCCC(NC(=O)c1ccccc1)C(=O)Nc1ccc(C)cc1 (centres undefined)	none
COc1ccc(N(C(=O)c2ccco2)C(C(=O)NC2CCCC2)c2cccs2)cc1 (centres undefined)	HSF-1 act 66
O=C(NC12CC3CC(CC(C3)C1)C2)c1ccc(-c2cccc(Cl)c2)o1	HSP90 refold inh 17
CCCCCC(=O)Nc1cccc(C2=NOC3(C2)C[C@@H](C(N)=O)N(C(=O)CC(c2ccccc2)c2ccccc2)C3)c1 (some centres undefined)	none (no result: HSP90 refold inh, NS3 helicase inh)
Cc1cccc(NS(=O)(=O)c2ccc3c(c2)CCN3C(=O)CCC(=O)O)c1	none
COc1ccccc1NC(=O)N(Cc1ccco1)Cc1cc2cc(C)cc(C)c2[nH]c1=O	none (no result: Hep lipid drop)
O=C(Nc1ccc2c(c1)OCCO2)c1ccc(Br)cc1	none (no result: Hep lipid drop)
COCCN(C(=O)c1cc(OC)c(OC)c(OC)c1)c1c(N)n(Cc2ccccc2)c(=O)[nH]c1=O	none
O=c1sc(/C=N/Nc2ccccc2)c(Cl)n1Cc1ccccc1	HSF-1 act 149
Cc1cccc(NC(=O)C2CCCN2C(=O)NC2CCCCC2)c1 (centres undefined)	none
O=C(O)c1cccc(N2C(=O)c3cc([N+](=O)[O-])cc4cc([N+](=O)[O-])cc(c34)C2=O)c1	none
C(=N\Nc1nc2ccccc2[nH]1)/c1ccc2c(c1)OCCO2	HSF-1 act 71
COc1ccc(/C=C/C(=O)OCC(=O)NC(=O)NC(C)(C)C)cc1	none
CC(C)C[C@H](NC(=O)N1CCCCCC1)C(=O)O	HSF1 inhib -51
Oc1c(/C=N/c2ccccn2)sc2ccccc12	none
COc1cc(/C=N/NC(=O)CN2CCCCC2)ccc1OCc1ccc(Br)cc1	HSF-1 act 79
CCC(C)[C@H](NC(=O)[C@H](Cc1ccccc1)n1c(=O)[nH]c2ccccc2c1=O)C(=O)N1CCC[C@@H]1C(=O)O (some centres undefined)	none (no result: Hep lipid drop)
COc1ccccc1C(=O)C1CCCN(C(=O)c2cccc(Cn3cccn3)c2)C1 (centres undefined)	none
O=C(Nc1ncc(Cc2cccc(Cl)c2Cl)s1)C1CCCO1 (centres undefined)	HSF-1 act 57.6
CCOc1ccc(CCNC(=O)C(O)c2ccccc2)cc1 (centres undefined)	none (no result: Hep lipid drop)
c1ccc(-c2ccc(C(c3ccccc3)n3ccnc3)cc2)cc1 (centres undefined)	none

Compound activity: PubChem, several laboratories
